Data taken from ChEMBL document CHEMBL1149648, “Norcantharimides, synthesis and anticancer activity: Synthesis of new norcantharidin analogues and their anticancer evaluation” (2007).

Columns and labels:
Assay type in all cases: functional
[1] = Cytotoxicity against human BE2C cells at 100 uM after 72 hrs by MTT assay; conditions: BE(2)-C
Procedure, shortened: (§1)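 Log-phase cells in DMEM with 10% FBS (37 °C, 5% CO2) were plated in duplicate at 2500–4000 cells/well. Agent was added 24 h later at a fixed final concentration of 100 µM and left for 72 h continuous exposure. Read-out was MTT absorbance at 540 nm, expressed as percent growth inhibition, where 100% means total growth inhibition.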

[2] = test system: A-431; assay: Cytotoxicity against human A431 cells at 100 uM after 72 hrs by MTT assay; conditions: A-431, 72 h; procedure, shortened: as §1
[3] = test system: SW480; assay: Cytotoxicity against human SW480 cells at 100 uM after 72 hrs by MTT assay; conditions: SW480, 72 h; procedure, shortened: as §1
[4] = Cytotoxicity against human SJG2 cells at 100 uM after 72 hrs by MTT assay; conditions: SJ-G2, 72 h; procedure, shortened: as §1
[5] = test system: NCI-H460; assay: Cytotoxicity against human H460 cells at 100 uM after 72 hrs by MTT assay; conditions: NCI-H460, 72 h; procedure, shortened: as §1
[6] = test system: DU-145; assay: Cytotoxicity against human DU145 cells at 100 uM after 72 hrs by MTT assay; conditions: DU-145, 72 h; procedure, shortened: as §1
[7] = test system: A2780; assay: Cytotoxicity against human A2780 cells at 100 uM after 72 hrs by MTT assay; conditions: A2780, 72 h; procedure, shortened: as §1
[8] = test system: MCF7; assay: Cytotoxicity against human MCF7 cells at 100 uM after 72 hrs by MTT assay; conditions: MCF7, 72 h; procedure, shortened: as §1
[9] = test system: HT-29; assay: Cytotoxicity against human HT29 cells at 100 uM after 72 hrs by MTT assay; conditions: HT-29, 72 h; procedure, shortened: as §1

In the case of `CCC(C)N1C(=O)[C@@H]2[C@H](C1=O)[C@@H]1CC[C@H]2O1` (stereo partly specified), the inhibition at 100 µM [1] is reported as less than 10%, the inhibition at 100 µM [2] is reported as less than 10% and the inhibition at 100 µM [3] is reported as less than 10%. The inhibition at 100 µM [4] was less than 10%, the inhibition at 100 µM [5] was less than 10% and the inhibition at 100 µM [6] was less than 10%. The inhibition at 100 µM [7] was less than 10%, the inhibition at 100 µM [8] was less than 10% and the inhibition at 100 µM [9] was less than 10%.
Molecule `O=C1[C@@H]2[C@H](C(=O)N1CCN1CCOCC1)[C@@H]1CC[C@H]2O1` has an inhibition at 100 µM [1] of less than 10%, an inhibition at 100 µM [2] of less than 10% and an inhibition at 100 µM [3] of less than 10%. It also gave an inhibition at 100 µM [4] of less than 10%, an inhibition at 100 µM [5] of less than 10% and an inhibition at 100 µM [6] of less than 10%. For the same molecule, the inhibition at 100 µM [7] was less than 10%, the inhibition at 100 µM [8] was less than 10% and the inhibition at 100 µM [9] was less than 10%.
With `O=C1[C@@H]2[C@H](C(=O)N1c1ccccc1)[C@@H]1CC[C@H]2O1` the inhibition at 100 µM [1] was 54%, the inhibition at 100 µM [2] was 25% and the inhibition at 100 µM [3] was 78%. For the same molecule, the inhibition at 100 µM [4] was 42%, the inhibition at 100 µM [5] was 50% and the inhibition at 100 µM [6] was 24%. For the same molecule, the inhibition at 100 µM [7] was 90%, the inhibition at 100 µM [8] was greater than 100% and the inhibition at 100 µM [9] was 63%.
In the case of `CCC(CO)N1C(=O)[C@@H]2[C@H](C1=O)[C@@H]1CC[C@H]2O1` (stereo partly specified), the inhibition at 100 µM [1] is reported as less than 10%, the inhibition at 100 µM [2] is reported as less than 10% and the inhibition at 100 µM [3] is reported as less than 10%. For the same molecule, the inhibition at 100 µM [4] was less than 10%, the inhibition at 100 µM [5] was less than 10% and the inhibition at 100 µM [6] was less than 10%. It also gave an inhibition at 100 µM [7] of less than 10%, an inhibition at 100 µM [8] of less than 10% and an inhibition at 100 µM [9] of less than 10%.
In the case of `CCCCCCCCCCCCCCN1C(=O)[C@@H]2[C@H](C1=O)[C@@H]1CC[C@H]2O1`, the GI50 [1] is reported as 50 µM, the GI50 [2] is reported as 47 µM and the GI50 [3] is reported as 52 µM. For the same molecule, the GI50 [4] was 49 µM, the GI50 [5] was 66 µM and the GI50 [6] was 73 µM. It also gave a GI50 [7] of 35 µM, a GI50 [8] of 43 µM and a GI50 [9] of 19 µM.
In the case of `CCCN1C(=O)[C@@H]2[C@H](C1=O)[C@@H]1CC[C@H]2O1`, the inhibition at 100 µM [1] is reported as less than 10%, the inhibition at 100 µM [2] is reported as less than 10% and the inhibition at 100 µM [3] is reported as 45%. It also gave an inhibition at 100 µM [4] of less than 10%, an inhibition at 100 µM [5] of less than 10% and an inhibition at 100 µM [6] of less than 10%. The inhibition at 100 µM [7] was less than 10%, the inhibition at 100 µM [8] was less than 10% and the inhibition at 100 µM [9] was 16%.
`O=C(O)CCCCCN1C(=O)[C@@H]2[C@H](C1=O)[C@@H]1CC[C@H]2O1` gave an inhibition at 100 µM [1] of 22%, an inhibition at 100 µM [2] of 11% and an inhibition at 100 µM [3] of 11%. For the same molecule, the inhibition at 100 µM [4] was less than 10%, the inhibition at 100 µM [5] was 12% and the inhibition at 100 µM [6] was 12%. For the same molecule, the inhibition at 100 µM [7] was 52%, the inhibition at 100 µM [8] was 47% and the inhibition at 100 µM [9] was 14%.
Molecule `O=C(O)CCCN1C(=O)[C@@H]2[C@H](C1=O)[C@@H]1CC[C@H]2O1` has an inhibition at 100 µM [1] of less than 10%, an inhibition at 100 µM [2] of less than 10% and an inhibition at 100 µM [3] of less than 10%. The inhibition at 100 µM [4] was less than 10%, the inhibition at 100 µM [5] was less than 10% and the inhibition at 100 µM [6] was less than 10%. The inhibition at 100 µM [7] was less than 10%, the inhibition at 100 µM [8] was less than 10% and the inhibition at 100 µM [9] was less than 10%.
In the case of `O=C1[C@@H]2[C@H](C(=O)N1CCCCCCO)[C@@H]1CC[C@H]2O1`, the inhibition at 100 µM [1] is reported as 22%, the inhibition at 100 µM [2] is reported as 6% and the inhibition at 100 µM [3] is reported as 16%. The inhibition at 100 µM [4] was 12%, the inhibition at 100 µM [5] was 14% and the inhibition at 100 µM [6] was less than 10%. For the same molecule, the inhibition at 100 µM [7] was 18%, the inhibition at 100 µM [8] was 51% and the inhibition at 100 µM [9] was 21%.
With `O=C1[C@@H]2[C@H](C(=O)N1c1ccc([N+](=O)[O-])cc1)[C@@H]1CC[C@H]2O1` the inhibition at 100 µM [1] was 45%, the inhibition at 100 µM [2] was 13% and the inhibition at 100 µM [3] was 44%. It also gave an inhibition at 100 µM [4] of 23%, an inhibition at 100 µM [5] of 37% and an inhibition at 100 µM [6] of 13%. The inhibition at 100 µM [7] was 53%, the inhibition at 100 µM [8] was greater than 100% and the inhibition at 100 µM [9] was 60%.
For `CC(CO)N1C(=O)[C@@H]2[C@H](C1=O)[C@@H]1CC[C@H]2O1` (stereo partly specified), the inhibition at 100 µM [1] was less than 10%, the inhibition at 100 µM [2] was less than 10% and the inhibition at 100 µM [3] was less than 10%. For the same molecule, the inhibition at 100 µM [4] was less than 10%, the inhibition at 100 µM [5] was less than 10% and the inhibition at 100 µM [6] was less than 10%. For the same molecule, the inhibition at 100 µM [7] was less than 10%, the inhibition at 100 µM [8] was less than 10% and the inhibition at 100 µM [9] was less than 10%.
`CCCCCCCCCCCCN1C(=O)[C@@H]2[C@H](C1=O)[C@@H]1CC[C@H]2O1` gave an inhibition at 100 µM [1] of 40%, an inhibition at 100 µM [2] of 35% and an inhibition at 100 µM [3] of 55%. The inhibition at 100 µM [4] was 58%, the inhibition at 100 µM [5] was 53% and the inhibition at 100 µM [6] was 66%. It also gave an inhibition at 100 µM [7] of 40%, an inhibition at 100 µM [8] of 52% and an inhibition at 100 µM [9] of 25%.
`CCCCCCCCN1C(=O)[C@@H]2[C@H](C1=O)[C@@H]1CC[C@H]2O1` gave an inhibition at 100 µM [1] of 68%, an inhibition at 100 µM [2] of 61% and an inhibition at 100 µM [3] of 65%. For the same molecule, the inhibition at 100 µM [4] was 54%, the inhibition at 100 µM [5] was less than 10% and the inhibition at 100 µM [6] was 44%. For the same molecule, the inhibition at 100 µM [7] was 50%, the inhibition at 100 µM [8] was 88% and the inhibition at 100 µM [9] was 70%.
Work on `COC(CO)CN1C(=O)[C@@H]2[C@H](C1=O)[C@@H]1CC[C@H]2O1` (stereo partly specified) yielded an inhibition at 100 µM [1] of less than 10%, an inhibition at 100 µM [2] of less than 10% and an inhibition at 100 µM [3] of less than 10%. The inhibition at 100 µM [4] was less than 10%, the inhibition at 100 µM [5] was less than 10% and the inhibition at 100 µM [6] was less than 10%. The inhibition at 100 µM [7] was less than 10%, the inhibition at 100 µM [8] was 33% and the inhibition at 100 µM [9] was 12%.
`O=C1[C@@H]2[C@H](C(=O)N1CCO)[C@@H]1CC[C@H]2O1` showed an inhibition at 100 µM [1] of less than 10%, an inhibition at 100 µM [2] of less than 10% and an inhibition at 100 µM [3] of 18%. The inhibition at 100 µM [4] was less than 10%, the inhibition at 100 µM [5] was 16% and the inhibition at 100 µM [6] was less than 10%. It also gave an inhibition at 100 µM [7] of 15%, an inhibition at 100 µM [8] of 45% and an inhibition at 100 µM [9] of 31%.
Molecule `O=C1[C@@H]2[C@H](C(=O)N1CCCCCCCCCCCCN1C(=O)[C@@H]3[C@H](C1=O)[C@@H]1CC[C@H]3O1)[C@@H]1CC[C@H]2O1` has a GI50 [1] of 17 µM, a GI50 [2] of 18 µM and a GI50 [3] of 24 µM. For the same molecule, the GI50 [4] was 43 µM, the GI50 [5] was 31 µM and the GI50 [6] was 60 µM. The GI50 [7] was 19 µM, the GI50 [8] was 18 µM and the GI50 [9] was 8.3 µM.
With `CCCCCCCCCCN1C(=O)[C@@H]2[C@H](C1=O)[C@@H]1CC[C@H]2O1` the inhibition at 100 µM [1] was 39%, the inhibition at 100 µM [2] was 52% and the inhibition at 100 µM [3] was 59%. For the same molecule, the inhibition at 100 µM [4] was 72%, the inhibition at 100 µM [5] was greater than 100% and the inhibition at 100 µM [6] was 83%. For the same molecule, the inhibition at 100 µM [7] was 44%, the inhibition at 100 µM [8] was 44% and the inhibition at 100 µM [9] was 20%.
Work on `O=C1[C@@H]2[C@H](C(=O)N1N1CCOCC1)[C@@H]1CC[C@H]2O1` yielded an inhibition at 100 µM [1] of 39%, an inhibition at 100 µM [2] of 30% and an inhibition at 100 µM [3] of 29%. It also gave an inhibition at 100 µM [4] of 3%, an inhibition at 100 µM [5] of 18% and an inhibition at 100 µM [6] of 3%. The inhibition at 100 µM [7] was 7%, the inhibition at 100 µM [8] was 12% and the inhibition at 100 µM [9] was 29%.
With `C=CCCN1C(=O)[C@@H]2[C@H](C1=O)[C@@H]1CC[C@H]2O1` the inhibition at 100 µM [1] was less than 10%, the inhibition at 100 µM [2] was less than 10% and the inhibition at 100 µM [3] was less than 10%. The inhibition at 100 µM [4] was less than 10%, the inhibition at 100 µM [5] was less than 10% and the inhibition at 100 µM [6] was less than 10%. For the same molecule, the inhibition at 100 µM [7] was less than 10%, the inhibition at 100 µM [8] was less than 10% and the inhibition at 100 µM [9] was less than 10%.
